What was measured:
Cavia porcellus [1] = species: Cavia porcellus; assay: (§1) In vitro evaluation on guinea pig trachea. EC50 which is the molar concentration required to give 50% inhibition of the isoproterenol response (1x10E-6M) was determined.; assay type: functional; details: read-out: ED50 (the source's name)
Method in brief: (§2)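 Isolated guinea pig tracheal spirals were held at 1.50 g initial tension (resting 0.4–0.6 g) in Tyrode at 37 °C, gassed with O2/CO2 95:5, and contracted with acetylcholine 3 × 10^-6 M. Antagonist was added 15 min before Ach. Isoproterenol 3 × 10^-8 to 3 × 10^-6 M was added at maximal contraction.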

Cavia porcellus [2] = species: Cavia porcellus; assay: as §1; assay type: functional, organism-based
Method in brief: as §2, with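 “contraction. EC50 came from four points, with ≥4 preparations per group.” for “contraction.”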

[3] = Compound was determined for heart rate with respect to propanol; assay type: functional
Method in brief: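 Urethane-anesthetized animals (1.25 g/kg ip). Carotid blood pressure was recorded, and heart rate was taken from pulse pressure. Three isoproterenol doses (10 µg/kg iv) set the control mean heart-rate rise and diastolic fall. Antagonist was given as four cumulative iv doses, with isoproterenol 10 min after each. The next dose followed return to baseline. Groups of ≥4 animals.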

Row | SMILES | EC50 (Cavia porcellus [1]) [nM] | EC50 (Cavia porcellus [2]) [nM] | Ratio [3]
1 | CC(C)(C)NCC(O)COc1cccc2c1[C@]1(O)CCCC[C@H]21 (some centres undefined) | 115 | – | –
2 | CC(C)NCC(O)COc1ccc2c(c1)[C@@H]1CCCC[C@H]21 (some centres undefined) | – | 502 | –
3 | CCCC(=O)Nc1ccc(OCC(O)CNC(C)C)c2c1[C@H]1CCCCC[C@@H]21 (some centres undefined) | 341 | – | –
4 | CC(C)NCC(O)COc1cccc2c1[C@]1(O)CCCCC[C@H]21 (some centres undefined) | 130 | – | –
5 | CC(C)(C)NCC(O)COc1ccc2c(c1)[C@@H]1CCCC[C@H]21 (some centres undefined) | – | 201 | –
6 | CC(C)(C)NCC(O)COc1cccc2c1[C@]1(O)CCCCC[C@H]21 (some centres undefined) | 5.49 | – | 0.08
7 | CC(C)NCC(O)COc1ccc2c(c1)[C@@H]1CCCCC[C@H]21 (some centres undefined) | – | 417 | 0.02
8 | COc1ccc(CCNCC(O)COc2cccc3c2[C@]2(O)CCCCC[C@H]32)cc1OC (some centres undefined) | 7010 | – | –
9 | CC(C)NCC(O)COc1cccc2c1[C@@H]1CCCCC[C@H]21 (some centres undefined) | – | 2 | 0.46
10 | CC(C)(C)NCC(O)COc1cccc2c1[C@@H]1CCCCC[C@]21O (some centres undefined) | 1.26 | – | 0.42
11 | CC(C)(C)NCC(O)COc1cccc2c1[C@@H]1CCCCC[C@H]21 (some centres undefined) | – | 45.7 | 0.57
12 | COc1ccc(CCNCC(O)COc2cccc3c2[C@@H]2CCCCC[C@]32O)cc1OC (some centres undefined) | 260 | – | 0.68
13 | CC(C)(C)NCC(O)COc1ccc2c(c1)[C@@H]1CCCCC[C@H]21 (some centres undefined) | 1380 | – | –
14 | CC(C)NCC(O)COc1cccc2c1[C@@H]1CCCC[C@H]21 (some centres undefined) | – | 70 | –
15 | CC(C)NCC(O)COc1cccc2c1[C@@H]1CCCCC[C@]21O (some centres undefined) | 1.3 | – | 0.8
16 | COc1ccc(CCNCC(O)COc2cccc3c2[C@@H]2CCCCC[C@H]32)cc1OC (some centres undefined) | – | 1100 | –
17 | CC(C)NCC(O)COc1ccc2ccccc2c1 (centres undefined) | 55 | – | –

— ChEMBL document CHEMBL1122673, “Synthesis of a novel series of (aryloxy)propanolamines: new selective beta 2-blocking agents” (J Med Chem, 1984)
